ChEMBL document CHEMBL4513216, “Probing the Open Global Health Chemical Diversity Library for Multistage-Active Starting Points for Next-Generation Antimalarials” (ACS Infect Dis, 2020)

Assay: Toxicity liver stage against HepG2, at 10uM
Format: cell-based
Set-up: test concentration 10 uM, cell line HepG2-A16-CD81EGFP
Settings: human, HepG2-A16-CD81EGFP cells; read-out: INHIBITION
Outline: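 Uninfected HepG2-A16-CD81EGFP cells, 3 × 10^3 per well, 1536-well, plated on prespotted compound at 10 μM final, parasite-free screening media added to match infected plates; puromycin 10 μM positive, DMSO 0.5% negative; run in parallel with 48 h PbLuc assay at 37 °C, 5% CO2; viability by CellTiter-Glo luminescence, normalized to controls.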

Compound	cytotoxicity at 10 µM [%]
Cc1ccccc1CN1CCC[C@H]1c1nc(-c2cncnc2N)no1	-0.921
COc1coc(C(=O)Nc2nc(-c3ccncc3)cs2)cc1=O	-7.97
CCc1ccc(S(=O)(=O)N2CC3(COC(C)(C)OC3)C2)s1	5.76
O=C1[C@H]2CN(c3ncc(F)cn3)C[C@H]2CN1CC1CC1	6.19
Cc1nnc([C@@H]2CCO[C@@H]3CCN(C(=O)Cc4ccsc4)C[C@@H]32)o1	9.43
Cn1cc(CN2CCCC3(CCN(Cc4ccncc4)C3=O)C2)cn1 (configuration not stated)	8.68
Cc1ccc(C(=O)N2CCN3C[C@H](Oc4cncnc4)C[C@H]3C2)cn1	5.01
COCCNC(=O)C(C)n1nc(-c2ccco2)cc(N)c1=O (configuration not stated)	2.62
CCN(CC)S(=O)(=O)N1CCCC(c2ncc3c(n2)CCN(C)C3)C1 (configuration not stated)	3.77
COc1cccc([C@@]2(O)CC[C@@H]3CN(C(=O)c4ccn(C)n4)C[C@@H]32)c1	2
c1cc(CN2CCCCC2c2ccc(Nc3cnccn3)nc2)ccn1 (configuration not stated)	7.38
CC(=O)N1CCCC(c2ccnc(Nc3cnccn3)n2)C1 (configuration not stated)	-12.5
C=Cn1ncc(CN2C[C@@H]3C[C@@H](O)CN3C[C@@H]2Cc2ccccc2)c1C	4.02
Cn1ccc(C(=O)N2CCC(Cc3cccc4ncccc34)CC2)n1	-3.17
CC(=O)NCCNC(=O)Nc1cc(C(C)(C)C)sc1C#N	0.665
CC(O)CCN(C)C(=O)Nc1cc(F)cc(Br)c1 (configuration not stated)	4.12
O=C(Nc1cc(C(F)(F)F)c[nH]c1=O)C1CCCNC1 (configuration not stated)	5.15
CCN(Cc1nccn1C)C1CCN(c2ccccc2)C1=O (configuration not stated)	4.19
Cc1nnc(NC(=O)NCc2ccc(C)n2C)s1	-2.08
COC(=O)c1ccoc1CN(C1CC1)C1CCS(=O)(=O)C1 (configuration not stated)	2.22
CS(=O)(=O)c1ccc(CNC(=O)NCc2cc[nH]n2)cc1	1.22
Cc1cc(CN(CC(N)=O)CC(C)C)on1	6.36

Compound	cytotoxicity at 10 µM [%]
Cc1ccccc1CN(C)C(C(N)=O)c1ccccc1 (configuration not stated)	13.1
CC1CCC(O)(Cn2ncnc2-c2cccc(C#N)c2)CC1 (configuration not stated)	0.775
O=C(CCC1CCCCO1)NCc1cnn(-c2ccc(F)cc2F)c1 (configuration not stated)	-11.4
O=C(NCCN1CCOCC1)c1ccc(OCc2ccccc2)nc1	-5.97
O=C(OC1CCC1)c1ncccc1C(F)(F)F	10.6
CN(Cc1ccc2c(c1)OCO2)C(=O)c1ccc(=O)n(C)c1	-9.17
CCCC(NC(=O)c1ccccc1Br)c1nnn[nH]1 (configuration not stated)	-1.8
Clc1ccc2oc(C3CCN(Cc4nc(C5CC5)no4)CC3)nc2c1	-5.15
CCn1ncc2c1CCCC2NCc1csc(C(C)C)n1 (configuration not stated)	-1.69
Cc1ccc(O)c(CNCC(C)c2nc3ccccc3o2)n1 (configuration not stated)	-1.74
CC(C)Nc1ncccc1C(=O)NCc1ccnn1C	-5.87
CCCN(C(=O)c1ocnc1C)C1CCCN(Cc2ccccc2)C1 (configuration not stated)	-7.79
CNC(=O)Cc1ccccc1NC(=O)C1CCCC1	31.1
CN1CCN(CCCN(C)S(=O)(=O)C2CCCCC2)CC1	-9.46
Cc1cc(=O)[nH]cc1C(=O)N1CCN(C)c2ccccc2C1	-10.1
Cc1nc(CN(C)C2CCN(Cc3nc4c(F)cccc4[nH]3)C2)no1 (configuration not stated)	-4.09
Cc1cnn(CC(C)NCc2c(C)nn(Cc3ccccc3)c2C)c1 (configuration not stated)	-4.66
Cc1cnn(CC2CCCN2Cc2cc(=O)n3cccc(C)c3n2)c1 (configuration not stated)	0.442
CN(C)CC(=O)N1CCc2sc(C(=O)N3CCOCC3)cc21	-99.4
CC(=O)N1CCC2(CC1)c1ncc(-c3ccccc3)n1CCN2C	-104
O=C(c1ccco1)N1CCC2(CCCN(c3ncc(F)cn3)C2)C1 (configuration not stated)	-88.4
CN1CCN(Cc2cnc3n2CCN(C(=O)c2ccncc2)C3)CC1	-73.8

Compound	cytotoxicity at 10 µM [%]
CCOCC1CN(C(=O)Cc2ccccn2)Cc2c1cnn2CC (configuration not stated)	-69.3
CCc1ccccc1OCCN1CCC(NS(C)(=O)=O)CC1	-20.4
O=C(c1c[nH]cn1)N1CCC(n2cc(-c3ccsc3)nn2)CC1	-14.3
COCc1noc(-c2ccc(N3CCCC3c3nccs3)nc2)n1 (configuration not stated)	7.12
NCCO[C@H]1C[C@@H](O)C12CCN(C1Cc3ccccc3C1)CC2	20.7
Nc1ncccc1CN1C[C@H]2OC(=O)N(Cc3ccccn3)[C@H]2C1	13.9
COCCCN1C(=O)CC[C@H]2CN(c3ccc(C(N)=O)cn3)CC[C@H]21	5.03
CCC[C@@H]1CN(S(=O)(=O)c2ccc(OC)c(OC)c2)C[C@H]1NC(C)=O	3.06
CCc1cc(C(=O)NCC2CCN(Cc3ccncc3)CC2)on1	10.4
CN(CCCN1CCCC1)[C@@H]1c2ccccc2C2(CCNCC2)[C@H]1O	-3.99
Cc1ccc(-n2c(COC(C)C)n[nH]c2=O)cc1	9.47
CN(C)Cc1nnc(C2CCCN(c3nccc4ccccc34)C2)n1C (configuration not stated)	-0.928
CCN(CC)C(=O)c1ccc(Cl)c(NC(=O)c2cc(C(C)C)on2)c1	6.9
COc1cccc(S(=O)(=O)N2CCN(C)[C@@H]3CS(=O)(=O)C[C@@H]32)c1	-9.6
Cc1cc(C(F)(F)F)nc(CCNC(C)Cn2ccnc2)n1 (configuration not stated)	4.21
CC(=O)N[C@@H]1CN(Cc2ccccc2C(=O)O)C[C@H]1C(C)C	3.15
CC(C)n1cnnc1CN(C)C(=O)c1cc(COc2ccccc2)[nH]n1	4.58
CNc1ncc(CN(C)c2nccc(CCC(F)(F)F)n2)cn1	-16.3
Cc1ccnc(CC(C)N(C)Cc2ccc3c(c2)CCO3)c1 (configuration not stated)	1.63
CN1CC2(CCN(Cc3cccc(C#N)c3)CC2)CC1=O	-0.145
Cc1ccc(C(=O)N2C[C@@H](C(=O)O)[C@H](c3ccncc3)C2)cc1F	-11.2
Cc1cc(-n2cccn2)ccc1CN1C[C@@H](CN(C)C)[C@@H](CO)C1	-9.4

Compound	cytotoxicity at 10 µM [%]
COc1ccc(C(=O)C2CCCN(Cc3ccc(C)o3)C2)c(OC)c1 (configuration not stated)	1.17
Cc1nc(O)c2nnn(C[C@H]3CCCN3C(=O)c3cccc(F)c3)c2n1	-0.00161
Cc1ncccc1O[C@H]1CCN(C(=O)Cc2cccs2)CC[C@@H]1O	5.92
COCc1cccc(CNC(=O)c2c(C)noc2C(C)C)c1	0.153
O=C(CN1CCCC1Cn1cncn1)NCCOc1ccc(F)cc1 (configuration not stated)	-3.56
CC(C)Oc1ncccc1CNC(=O)NC1CCOc2ccccc21 (configuration not stated)	-3.16
CC(C)Sc1ncccc1C(=O)NCc1ccoc1	-0.945
CCN(c1cc(C)cc(C)c1)S(=O)(=O)c1cc(C(=O)O)cs1	-1.92
Cc1nc(CN2CCN(C(=O)c3ccnc(N(C)C)c3)CC2)cs1	1.42
Cc1nn(C)c(N2CCOCC2)c1CNCc1ccc(C(C)O)cc1 (configuration not stated)	-4.93
Cc1ncsc1C(=O)NC1CCN(CC(=O)N(C)C(C)(C)C#N)CC1	-3.88
Cc1nc2ccnn2c(C)c1CCC(=O)N1CCC(C(N)=O)CC1	-9.26
CC(N(C)Cc1nc2c(cnn2C)c(=O)[nH]1)C(C)(C)C (configuration not stated)	-3.09
CN(Cc1nnc(C2CC2)n1C)C1CCN(Cc2ccon2)C1 (configuration not stated)	-9.04
Cc1noc(CN(Cc2ccc3c(c2)OCO3)C2CCCC2)n1	-5.28
O=C(Cc1cn2ccsc2n1)N1CCCC(n2cncn2)C1 (configuration not stated)	-5.97
N#Cc1ccc(C(=O)NCCCNc2ccc(C(F)(F)F)cn2)cc1	-4.53
Cc1ccc(CC(=O)N2CCN(CC(O)c3ccccc3)CC2)cn1 (configuration not stated)	-10.9
Cc1[nH]ncc1C(=O)N1CCCC(n2cncn2)C1 (configuration not stated)	7.75
Cc1cc(C)n(CCCn2cncc2-c2ccc3c(c2)CC(C)N3C)n1 (configuration not stated)	0.94
Cc1csc(C(Cc2ccsc2)NC(=O)CN(C)Cc2cccnc2)n1 (configuration not stated)	0.471
Cc1cnnn1Cc1nnn2c1CN(Cc1ccccn1)CCC2	9.73

Compound	cytotoxicity at 10 µM [%]
COCc1cnc2n1CCN(C1CCC1)C2C (configuration not stated)	4.77
Fc1cnc(N2C[C@@H]3COC[C@]3(COc3ccccn3)C2)nc1	-5.43
CN(C)C(=O)CO[C@H]1CN(Cc2cccc(F)c2)[C@@H]2CCCO[C@H]12	-2.76
CN1CCO[C@@H]2CN(C(=O)c3ccc4[nH]ccc4c3)CC[C@@H]2C1	-108
O=C(c1cscn1)N1CC[C@]2(C[C@@H](OCCN3CCCC3)CO2)C1	0.462
CN1C(=O)CC(c2cnn(C)c2)C12CCN(C(=O)c1ccncc1)CC2 (configuration not stated)	-84.4
Cc1ccccc1CN1C[C@@H](C(=O)N2CCCCO2)C[C@H]2OCC[C@H]21	-68.5
CN(C)C(=O)[C@@H]1CCO[C@@H]2CCN(CCOCc3ccccc3)C[C@H]21	-0.902
Cc1ccc(N2C[C@H](C(=O)NCC3CC3)[C@@H]3CCO[C@@H]3C2)nn1	-67.6
Fc1ccc(CN2CCC3(CC2)CCN(Cc2nccs2)CC3)cc1	4.92
COCCN1CCc2cc(C(=O)O)c(-c3ccoc3)nc2CC1	-75.6
Cc1nc[nH]c1CN1C[C@@H]2OCCN(c3ncccn3)[C@@H]2C1	-70.4
Cc1ccc(CN2CCOC3(COCCN(C(C)C)C3)C2)o1 (configuration not stated)	-107
Cc1noc(C)c1CN1CCc2ncnc(-c3cnn(C)c3)c2CC1	-98.4
Cc1cnc(C(=O)N2Cc3ncn(C)c3C(COCC(C)C)C2)cn1 (configuration not stated)	-112
CCn1ncc2c1C(COC)N(C(=O)CCc1ccccc1)CC2 (configuration not stated)	-96.8
Cc1ccc(CN2CCCn3c(nc(CN4CCCC4)cc3=O)C2)s1	-0.207
Cc1nc(CN2C[C@@H]3COC[C@]3(COCC(=O)N(C)C)C2)cs1	1.41
CCOCCC(=O)N1C[C@@H]2CC[C@H]1CN(c1ncccn1)C2	2.53
